According to ChEMBL document CHEMBL1151705, “Novel azalides derived from 16-membered macrolides. Part II: Isolation of the linear 9-formylcarboxylic acid and its sequential macrocyclization with an amino alcohol or an azidoamine” (2008):
Values after ≈ are worked out from the molar mass of the structure shown.

What was measured:
Type in all cases: functional
Staphylococcus aureus [1] = experiment: Antimicrobial activity against drug-susceptible Staphylococcus aureus 209P JC-1 after 20 hrs by agar dilution method; conditions: Staphylococcus aureus, 209P, 20 h; read-out: MIC
In short: (§1)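 Agar dilution MIC. S. aureus seed culture was grown in sensitivity test broth. Cell suspension (about 10⁶ CFU/ml) was inoculated onto sensitivity disk agar with 5% horse blood and incubated at 37 °C for 20 h. MIC was the lowest drug concentration that prevented visible growth.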

Streptococcus pneumoniae [2] = experiment: Antimicrobial activity against Streptococcus pneumoniae 5 constitutively expressing ermB/mefA after 20 hrs by agar dilution method; conditions: Streptococcus pneumoniae, 20 h; read-out: MIC
In short: (§2)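 Streptococci, H. influenzae and M. catarrhalis were precultured on blood agar plates. Suspensions of about 10⁶ CFU/ml were inoculated onto sensitivity disk agar supplemented with 5% horse blood and incubated at 37 °C for 20 h. MIC was read as the lowest drug concentration with no visible growth.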

Staphylococcus aureus [3] = experiment: Antimicrobial activity against Staphylococcus aureus 6 expressing inducible ermB after 20 hrs by agar dilution method; in short: as §1
Streptococcus pyogenes [4] = experiment: Antimicrobial activity against Streptococcus pyogenes 3 expressing mefA after 20 hrs by agar dilution method; conditions: Streptococcus pyogenes, 20 h; read-out: MIC; in short: as §2
Moraxella catarrhalis [5] = experiment: Antimicrobial activity against drug-susceptible Moraxella catarrhalis 1 after 20 hrs by agar dilution method; conditions: Moraxella catarrhalis, 20 h; read-out: MIC; in short: as §2
Streptococcus pneumoniae [6] = experiment: Antimicrobial activity against drug-susceptible Streptococcus pneumoniae 2 after 20 hrs by agar dilution method; conditions: Streptococcus pneumoniae, 20 h; read-out: MIC; in short: as §2
Streptococcus pneumoniae [7] = experiment: Antimicrobial activity against Streptococcus pneumoniae 8 expressing inducible ermB after 20 hrs by agar dilution method; conditions: Streptococcus pneumoniae, 20 h; read-out: MIC; in short: as §2
Streptococcus pneumoniae [8] = experiment: Antimicrobial activity against drug-susceptible Streptococcus pneumoniae DP1 Type1 after 20 hrs by agar dilution method; conditions: Streptococcus pneumoniae, 20 h; read-out: MIC; in short: as §2
Streptococcus pneumoniae [9] = experiment: Antimicrobial activity against Streptococcus pneumoniae 7 expressing inducible ermB after 20 hrs by agar dilution method; conditions: Streptococcus pneumoniae, 20 h; read-out: MIC; in short: as §2
Haemophilus influenzae [10] = experiment: Antimicrobial activity against drug-susceptible Haemophilus influenzae 2 after 20 hrs by agar dilution method; conditions: Haemophilus influenzae, 20 h; read-out: MIC; in short: as §2
Streptococcus pneumoniae [11] = experiment: Antimicrobial activity against Streptococcus pneumoniae 10 expressing mefA after 20 hrs by agar dilution method; conditions: Streptococcus pneumoniae, 20 h; read-out: MIC; in short: as §2
Haemophilus influenzae [12] = experiment: Antimicrobial activity against drug-susceptible Haemophilus influenzae 1 after 20 hrs by agar dilution method; conditions: Haemophilus influenzae, 20 h; read-out: MIC; in short: as §2
Haemophilus influenzae [13] = experiment: Antimicrobial activity against drug-susceptible Haemophilus influenzae 3 after 20 hrs by agar dilution method; conditions: Haemophilus influenzae, 20 h; read-out: MIC; in short: as §2
Staphylococcus aureus [14] = experiment: Antimicrobial activity against drug-susceptible Staphylococcus aureus 2 after 20 hrs by agar dilution method; conditions: Staphylococcus aureus, 20 h; read-out: MIC; in short: as §1
Staphylococcus aureus [15] = experiment: Antimicrobial activity against Staphylococcus aureus 4 constitutively expressing ermA after 20 hrs by agar dilution method; in short: as §1
Streptococcus pyogenes [16] = experiment: Antimicrobial activity against Streptococcus pyogenes 2 constitutively expressing ermB after 20 hrs by agar dilution method; in short: as §2
Staphylococcus aureus [17] = experiment: Antimicrobial activity against drug-susceptible Staphylococcus aureus 3 after 20 hrs by agar dilution method; conditions: Staphylococcus aureus, 20 h; read-out: MIC; in short: as §1
Haemophilus influenzae [18] = experiment: Antimicrobial activity against drug-susceptible Haemophilus influenzae 4 after 20 hrs by agar dilution method; conditions: Haemophilus influenzae, 20 h; read-out: MIC; in short: as §2
Streptococcus pneumoniae [19] = experiment: Antimicrobial activity against Streptococcus pneumoniae 9 expressing mefA after 20 hrs by agar dilution method; conditions: Streptococcus pneumoniae, 20 h; read-out: MIC; in short: as §2
Staphylococcus aureus [20] = experiment: Antimicrobial activity against Staphylococcus aureus 5 expressing inducible ermB after 20 hrs by agar dilution method; conditions: Staphylococcus aureus, 20 h; read-out: MIC; in short: as §1
Streptococcus pyogenes [21] = experiment: Antimicrobial activity against drug-susceptible Streptococcus pyogenes 1 after 20 hrs by agar dilution method; conditions: Streptococcus pyogenes, 20 h; read-out: MIC; in short: as §2
Moraxella catarrhalis [22] = experiment: Antimicrobial activity against drug-susceptible Moraxella catarrhalis 2 after 20 hrs by agar dilution method; conditions: Moraxella catarrhalis, 20 h; read-out: MIC; in short: as §2
Streptococcus pneumoniae [23] = experiment: Antimicrobial activity against Streptococcus pneumoniae 6 constitutively expressing ermB after 20 hrs by agar dilution method; conditions: Streptococcus pneumoniae, 20 h; read-out: MIC; in short: as §2

| Structure (SMILES) | MIC (Staphylococcus aureus [1]) [mg/L] | MIC (Streptococcus pneumoniae [2]) [mg/L] | MIC (Staphylococcus aureus [3]) [mg/L] | MIC (Streptococcus pyogenes [4]) [mg/L] | MIC (Moraxella catarrhalis [5]) [mg/L] | MIC (Streptococcus pneumoniae [6]) [mg/L] | MIC (Streptococcus pneumoniae [7]) [mg/L] | MIC (Streptococcus pneumoniae [8]) [mg/L] | MIC (Streptococcus pneumoniae [9]) [mg/L] | MIC (Haemophilus influenzae [10]) [mg/L] | MIC (Streptococcus pneumoniae [11]) [mg/L] | MIC (Haemophilus influenzae [12]) [mg/L] | MIC (Haemophilus influenzae [13]) [mg/L] | MIC (Staphylococcus aureus [14]) [mg/L] | MIC (Staphylococcus aureus [15]) [mg/L] | MIC (Streptococcus pyogenes [16]) [mg/L] | MIC (Staphylococcus aureus [17]) [mg/L] | MIC (Haemophilus influenzae [18]) [mg/L] | MIC (Streptococcus pneumoniae [19]) [mg/L] | MIC (Staphylococcus aureus [20]) [mg/L] | other results |
| --- | --- | --- | --- | --- | --- | --- | --- | --- | --- | --- | --- | --- | --- | --- | --- | --- | --- | --- | --- | --- | --- |
| CCOC(=O)[C@H]1[C@H](C)O[C@@H](O[C@H]2[C@H](N(C)C)[C@@H](O)[C@H](O[C@H]3[C@@H](CC=O)C[C@@H](C)[C@@H](OC(C)=O)CN(CCCCc4ccccc4)CC[C@@H](C)OC(=O)C[C@@H](OC(=O)CC)[C@@H]3OC)O[C@@H]2C)C[C@@]1(C)OC(C)=O | 0.5 (≈ 0.49 µM) | > 128 | 1 (≈ 0.979 µM) | 0.5 (≈ 0.49 µM) | 0.25 (≈ 0.245 µM) | 0.25 (≈ 0.245 µM) | > 128 | 0.25 (≈ 0.245 µM) | > 128 | 2 (≈ 1.96 µM) | 0.25 (≈ 0.245 µM) | > 128 | 16 (≈ 15.7 µM) | 1 (≈ 0.979 µM) | > 128 | > 128 | 0.5 (≈ 0.49 µM) | 16 (≈ 15.7 µM) | 0.5 (≈ 0.49 µM) | 0.5 (≈ 0.49 µM) | MIC (Streptococcus pyogenes [21]): 0.25 mg/L (≈ 0.245 µM); MIC (Moraxella catarrhalis [22]): 0.5 mg/L (≈ 0.49 µM); MIC (Streptococcus pneumoniae [23]): > 128 mg/L |
| CCOC(=O)[C@H]1[C@H](C)O[C@@H](O[C@H]2[C@H](N(C)C)[C@@H](O)[C@H](O[C@H]3[C@@H](CC=O)C[C@@H](C)[C@@H](OC(C)=O)CN(CCCCc4ccccc4)CCCNC(=O)C[C@@H](OC(=O)CC)[C@@H]3OC)O[C@@H]2C)C[C@@]1(C)OC(C)=O | 0.25 (≈ 0.248 µM) | > 128 | 1 (≈ 0.994 µM) | 0.5 (≈ 0.497 µM) | 0.25 (≈ 0.248 µM) | 0.5 (≈ 0.497 µM) | 32 (≈ 31.8 µM) | 0.25 (≈ 0.248 µM) | 32 (≈ 31.8 µM) | 0.5 (≈ 0.497 µM) | 0.25 (≈ 0.248 µM) | 16 (≈ 15.9 µM) | 2 (≈ 1.99 µM) | 1 (≈ 0.994 µM) | > 128 | > 128 | 0.5 (≈ 0.497 µM) | 4 (≈ 3.98 µM) | 0.25 (≈ 0.248 µM) | 0.25 (≈ 0.248 µM) | MIC (Streptococcus pyogenes [21]): 0.13 mg/L (≈ 0.129 µM); MIC (Moraxella catarrhalis [22]): 0.25 mg/L (≈ 0.248 µM); MIC (Streptococcus pneumoniae [23]): > 128 mg/L |
| CCOC(=O)[C@H]1[C@H](C)O[C@@H](O[C@H]2[C@H](N(C)C)[C@@H](O)[C@H](O[C@H]3[C@@H](CC=O)C[C@@H](C)[C@@H](O)CN(CCCc4ccnc5ccccc45)CCCNC(=O)C[C@@H](OC(=O)CC)[C@@H]3OC)O[C@@H]2C)C[C@@]1(C)O | 0.5 (≈ 0.521 µM) | > 128 | 0.5 (≈ 0.521 µM) | 1 (≈ 1.04 µM) | 2 (≈ 2.09 µM) | 0.13 (≈ 0.136 µM) | 16 (≈ 16.7 µM) | 0.06 (≈ 0.0626 µM) | 16 (≈ 16.7 µM) | 1 (≈ 1.04 µM) | 0.13 (≈ 0.136 µM) | 16 (≈ 16.7 µM) | 4 (≈ 4.17 µM) | 1 (≈ 1.04 µM) | > 128 | > 128 | 0.5 (≈ 0.521 µM) | 8 (≈ 8.34 µM) | 0.13 (≈ 0.136 µM) | 0.5 (≈ 0.521 µM) | MIC (Streptococcus pyogenes [21]): 0.25 mg/L (≈ 0.261 µM); MIC (Moraxella catarrhalis [22]): 1 mg/L (≈ 1.04 µM); MIC (Streptococcus pneumoniae [23]): > 128 mg/L |
| CCOC(=O)[C@H]1[C@H](C)O[C@@H](O[C@H]2[C@H](N(C)C)[C@@H](O)[C@H](O[C@H]3[C@@H](CC=O)C[C@@H](C)[C@@H](O)CN(CCCCc4ccccc4)CCCOC(=O)C[C@@H](OC(=O)CC)[C@@H]3OC)O[C@@H]2C)C[C@@]1(C)OC(C)=O | 0.25 (≈ 0.259 µM) | > 128 | 0.5 (≈ 0.518 µM) | 0.13 (≈ 0.135 µM) | 0.13 (≈ 0.135 µM) | 0.13 (≈ 0.135 µM) | 16 (≈ 16.6 µM) | 0.13 (≈ 0.135 µM) | 4 (≈ 4.14 µM) | 1 (≈ 1.04 µM) | 0.13 (≈ 0.135 µM) | 16 (≈ 16.6 µM) | 4 (≈ 4.14 µM) | 1 (≈ 1.04 µM) | > 128 | > 128 | 0.25 (≈ 0.259 µM) | 8 (≈ 8.29 µM) | 0.25 (≈ 0.259 µM) | 0.25 (≈ 0.259 µM) | MIC (Streptococcus pyogenes [21]): 0.06 mg/L (≈ 0.0622 µM); MIC (Moraxella catarrhalis [22]): 0.25 mg/L (≈ 0.259 µM) |
